Laboratory results as given in publication PMC6045484 (ACS Omega, 2018).
Converted amounts (≈) assume the structure as drawn.

Experiments:
[1] = system: SK-MEL, KB, BT-549, SK-OV-3, VERO and LLC-PK1 cells; assay: cytotoxicity, neutral red uptake assay; format: cell-based, mammalian; conditions: highest test concentration 4760 ng/mL
Summary of the method: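 Cells seeded at 25 000/well and allowed 24 h to reach confluence. Test compound was then added and incubated 48 h. Viable cells were counted by a modified neutral red uptake method. The panel was four human cancer lines and two noncancerous mammalian kidney lines. Doxorubicin served as positive control and DMSO as negative control.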

[2] = system: C. krusei ATCC6258; assay: in vitro antifungal activity; format: cell-based, Candida krusei
Summary of the method: (§1)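 Modified NCCLS broth method in Sabouraud dextrose. Inoculum set by OD630 to 1.5 × 10^3 CFU/mL. Test compound serially diluted in 20% DMSO/saline, duplicate wells, up to 20 μg/mL. Incubated 70–74 h at 35 °C; 530 nm read before and after. IC50 is 50% growth inhibition; MIC is no detectable growth. MFC from clear wells subcultured on agar. Amphotericin B control.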

[3] = system: MRSA (ATCC33591); assay: in vitro antibacterial activity; format: cell-based, methicillin-resistant Staphylococcus aureus; conditions: methicillin-resistant S. aureus; highest test concentration 20 μg/mL
Summary of the method: (§2)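 Test compound serially diluted in 20% DMSO/saline and plated in duplicate, up to 20 μg/mL. Inoculum in cation-adjusted Mueller–Hinton broth, pH 7.3, set by OD630 to 5 × 10^5 CFU/mL. Incubated 16–20 h at 35 °C; 530 nm read before and after. IC50 is 50% growth inhibition; MIC is no detectable growth. MBC from clear wells subcultured on agar. Ciprofloxacin control.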

[4] = system: C. glabrata ATCC90030; assay: in vitro antifungal activity; format: cell-based, Candida glabrata
Summary of the method: as §1

[5] = system: C. neoformans ATCC90113; assay: in vitro antifungal activity; format: cell-based, Cryptococcus neoformans
Summary of the method: as §1

[6] = system: A. fumigatus ATCC 90906; assay: in vitro antifungal activity; format: cell-based, Aspergillus fumigatus
Summary of the method: as §1

[7] = system: M. intracellulare (ATCC23068); assay: in vitro antibacterial activity, modified alamarBlue procedure; format: cell-based, Mycobacterium intracellulare; conditions: highest test concentration 20 μg/mL
Summary of the method: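 Modified alamarBlue microplate method. Test compound serially diluted in 20% DMSO/saline, duplicate wells, up to 20 μg/mL. Inoculum 2.0 × 10^6 CFU/mL in Middlebrook 7H9 with OADC, pH 7.3, containing 5% alamarBlue. Incubated 70–74 h at 37 °C, 10% CO2; fluorescence 544ex/590em read before and after. MIC: no blue-to-pink change. MBC by subculturing blue wells on agar. Ciprofloxacin control.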

[8] = system: SA (ATCC29213); assay: in vitro antibacterial activity; format: cell-based; conditions: Staphylococcus aureus; highest test concentration 20 μg/mL
Summary of the method: as §2

[9] = system: L. donovani promastigotes; assay: in vitro antileishmanial activity, alamarBlue assay; format: cell-based, Leishmania donovani; conditions: promastigotes, 48 h
[10] = system: P. falciparum (D6); assay: in vitro antimalarial activity, plasmodial LDH; format: cell-based, Plasmodium falciparum; conditions: CQ-sensitive D6 strain, 72 h
[11] = system: P. falciparum (W2); assay: in vitro antimalarial activity, plasmodial LDH; format: cell-based, Plasmodium falciparum; conditions: CQ-resistant W2 strain, 72 h
Summary of the method: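 P. falciparum-infected erythrocytes (2% parasitemia, 2% hematocrit) in RPMI 1640 with 10% human serum and 60 μg/mL amikacin. Exposed to test compound dilutions for 72 h at 37 °C under 90% N2/5% O2/5% CO2. LDH measured with Malstat reagent (30 min, room temperature), then NBT/PES for 1 h in the dark, stopped with 5% acetic acid, read at 650 nm. IC50 from dose-response curves.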

[12] = system: C. albicans ATCC90028; assay: in vitro antifungal activity; format: cell-based, Candida albicans
Summary of the method: as §1

Compound	cytotoxicity CTX [1]	C. krusei IC50 [2]	C. krusei MFC [2]	C. krusei MIC [2]	IC50 (concentration that affords 50% growth inhibition), MRSA [3]	MBC (minimum bactericidal concentration), MRSA [3]	MIC, MRSA [3]	C. glabrata IC50 [4]	C. glabrata MFC [4]	C. glabrata MIC [4]	C. neoformans IC50 [5] [µg/mL]	C. neoformans MFC [5] [µg/mL]	C. neoformans MIC [5] [µg/mL]	A. fumigatus IC50 [6]	A. fumigatus MFC [6]	A. fumigatus MIC [6]	IC50 (concentration that affords 50% growth inhibition), M. intracellulare [7] [µg/mL]	MBC (minimum bactericidal concentration), M. intracellulare [7] [µg/mL]	MIC, M. intracellulare [7] [µg/mL]	IC50 (concentration that affords 50% growth inhibition), SA [8]	other results
CCCCCCOc1c(OC)cc(NC(C)CCCNC(=O)C2CCCN2)c2nc(C(C)(C)C)ccc12 (stereo not drawn) [compound 103, N-(4-(2-tert-Butyl-5-(hexyloxy)-6-methoxyquinolin-8-lamino)pentyl)pyrrolidine-2-carboxamide]	NC (NC, not cytotoxic up to 4760 ng/mL (4.76 μg/mL))	8.76 µg/mL	10.00 µg/mL	10.00 µg/mL	2.64 µg/mL (≈ 5.15 µM)	20.00 µg/mL (≈ 39 µM)	5.00 µg/mL (≈ 9.75 µM)	8.91 µg/mL	10.00 µg/mL	10.00 µg/mL	1.49	2.50	2.50	NA (NA, no activity at the highest test concentration of 20 μg/mL)	NA (NA, no activity at the highest test concentration of 20 μg/mL)	NA (NA, no activity at the highest test concentration of 20 μg/mL)	5.94 (≈ 11.6 µM)	10.00 (≈ 19.5 µM)	10.00 (≈ 19.5 µM)	2.89 µg/mL (≈ 5.64 µM)	MBC (minimum bactericidal concentration), SA [8]: 10.00 µg/mL (≈ 19.5 µM); MIC, SA [8]: 5.00 µg/mL (≈ 9.75 µM); L. donovani IC50 [9]: 4.0 µg/mL; L. donovani IC90 [9]: 6.8 µg/mL; P. falciparum (D6) IC50 [10]: 4 µg/mL; P. falciparum (W2) IC50 [11]: 2.7 µg/mL; C. albicans IC50 [12]: 11.54 µg/mL; C. albicans MFC [12]: 20.00 µg/mL; C. albicans MIC [12]: 20.00 µg/mL
CCCCCCCOc1c(OC)cc(NC(C)CCCNC(=O)C2CCCN2)c2nc(C(C)(C)C)ccc12 (stereo not drawn) [compound 113, N-(4-(2-tert-Butyl-5-(heptyloxy)-6-methoxyquinolin-8-lamino)pentyl)pyrrolidine-2-carboxamide]	NC (NC, not cytotoxic up to 4760 ng/mL (4.76 μg/mL))	NA (NA, no activity at the highest test concentration of 20 μg/mL)	NA (NA, no activity at the highest test concentration of 20 μg/mL)	NA (NA, no activity at the highest test concentration of 20 μg/mL)	3.16 µg/mL (≈ 6 µM)	20.00 µg/mL (≈ 38 µM)	5.00 µg/mL (≈ 9.49 µM)	NA (NA, no activity at the highest test concentration of 20 μg/mL)	NA (NA, no activity at the highest test concentration of 20 μg/mL)	NA (NA, no activity at the highest test concentration of 20 μg/mL)	2.93	5.00	5.00	NA (NA, no activity at the highest test concentration of 20 μg/mL)	NA (NA, no activity at the highest test concentration of 20 μg/mL)	NA (NA, no activity at the highest test concentration of 20 μg/mL)	16.67 (≈ 31.6 µM)	20.00 (≈ 38 µM)	20.00 (≈ 38 µM)	3.52 µg/mL (≈ 6.68 µM)	MBC (minimum bactericidal concentration), SA [8]: 10.00 µg/mL (≈ 19 µM); MIC, SA [8]: 10.00 µg/mL (≈ 19 µM); L. donovani IC50 [9]: 3.8 µg/mL; L. donovani IC90 [9]: 7 µg/mL; P. falciparum (D6) IC50 [10]: 2.4 µg/mL; P. falciparum (W2) IC50 [11]: 1.5 µg/mL; C. albicans IC50 [12]: NA (NA, no activity at the highest test concentration of 20 μg/mL); C. albicans MFC [12]: NA (NA, no activity at the highest test concentration of 20 μg/mL); C. albicans MIC [12]: NA (NA, no activity at the highest test concentration of 20 μg/mL)
CCCCCCCCOc1c(OC)cc(NC(C)CCCNC(=O)C(N)CCCN)c2nc(C(C)(C)C)ccc12 (stereo not drawn) [compound 118, 2,5-Diamino-N-(4-(2-tert-butyl-6-methoxy-5-(octyloxy)quinolin-8-lamino)pentyl)-pentanamide]	NC (NC, not cytotoxic up to 4760 ng/mL (4.76 μg/mL))	15.36 µg/mL	>20 µg/mL	>20 µg/mL	NA (NA, no activity at the highest test concentration of 20 μg/mL)	NA (NA, no activity at the highest test concentration of 20 μg/mL)	NA (NA, no activity at the highest test concentration of 20 μg/mL)	8.05 µg/mL	>20 µg/mL	>20 µg/mL	4.93	>20	>20	NA (NA, no activity at the highest test concentration of 20 μg/mL)	NA (NA, no activity at the highest test concentration of 20 μg/mL)	NA (NA, no activity at the highest test concentration of 20 μg/mL)	7.71 (≈ 13.8 µM)	>20	>20	NA (NA, no activity at the highest test concentration of 20 μg/mL)	MBC (minimum bactericidal concentration), SA [8]: NA (NA, no activity at the highest test concentration of 20 μg/mL); MIC, SA [8]: NA (NA, no activity at the highest test concentration of 20 μg/mL); L. donovani IC50 [9]: 26.61 µg/mL; L. donovani IC90 [9]: 37.9 µg/mL; P. falciparum (D6) IC50 [10]: NA (NA, not active); P. falciparum (W2) IC50 [11]: NA (NA, not active); C. albicans IC50 [12]: 19.95 µg/mL; C. albicans MFC [12]: >20 µg/mL; C. albicans MIC [12]: >20 µg/mL
